Data: ChEMBL document CHEMBL2331368, “Inhibitors of HIV-1 attachment. Part 9: an assessment of oral prodrug approaches to improve the plasma exposure of a tetrazole-containing derivative” (Bioorg Med Chem Lett, 2013)

What was measured:
[1] = Plasma concentration in rat at 5 mg/kg, po at 30 mins; type: ADME, organism-based; design: dose 5 mg/kg, route oral
In short: (§1)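 Rats received 5 mg/kg orally in 90% PEG 400/10% EtOH. The parent tetrazole concentration in plasma was measured at 30 and 120 min after dosing. Each value is the average of two rats.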

[2] = Plasma concentration in rat at 5 mg/kg, po at 120 mins; type: ADME, organism-based; design: dose 5 mg/kg, route oral; in short: as §1
[3] = test system: Human immunodeficiency virus 1; assay: Antiviral activity against HIV1 JRFL pseudotyped virions infected in HeLa CD4 CCR5 cells after 48 hrs by luciferase assay; type: functional, organism-based; settings: Human immunodeficiency virus 1, JRFL, HeLa-CD4/CCR5, 48 h
In short: (§2)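 EC50s came from a single-cycle infectivity assay with HIV JRFL pseudotyped virus. CC50s were determined by the method described in an earlier report. Values are means of two or more experiments.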

[4] = Oral bioavailability in rat at 5 mg/kg; type: ADME, organism-based; settings: in vivo
In short: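 Rat pharmacokinetics used 90% PEG 400/10% EtOH as vehicle. The IV dose was 1 mg/kg and the oral dose 5 mg/kg.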

[5] = Half life in human liver microsomes assessed in presence of NADPH; type: ADME, Microsome
[6] = Cytotoxicity against human HeLa cells by XTT assay; type: cell-based; in short: as §2
Liver microsomes = assay: Prodrug conversion in human liver microsomes assessed as formation of 1-(4-benzoylpiperazin-1-yl)-2-(4-fluoro-7-(2H-tetrazol-5-yl)-1H-indol-3-yl)ethane-1,2-dione in absence of NADPH after 5 mins; type: ADME, Microsome
Caco-2 = assay: Permeability across human Caco2 cells at pH 6.5; type: ADME, cell-based; settings: caco-2, pH 6.5
[7] = Permeability across human Caco2 cells assessed as drug recovery at pH 6.5; type: ADME, cell-based; settings: caco-2, pH 6.5, read-out: Drug recovery

Which concentration at 0.5 h [1] does the source give for O=C(C(=O)N1CCN(C(=O)c2ccccc2)CC1)c1c[nH]c2c(-c3nn[nH]n3)ccc(F)c12 here?
The concentration at 0.5 h was 19 ng/mL.

And the concentration at 2 h [2]?
The concentration at 2 h was 25 ng/mL.

And the EC50 [3]?
The EC50 was 34 nM.

Which bioavailability [4] does the source give for O=C(O)c1c(Cc2ccc(-c3ccccc3-c3nn[nH]n3)cc2)c(C2CC2)nc2ccccc12 here?
Its bioavailability is 11%.

With CC(C)C(OC(=O)C(C)(C)C)n1nnc(-c2ccccc2-c2ccc(Cc3c(C4CC4)nc4ccccc4c3C(=O)O)cc2)n1 (configuration not stated) as the compound, how does the bioavailability [4] read?
Its bioavailability is 39%.

Which results are given for Cn1nnc(-c2ccc(F)c3c(C(=O)C(=O)N4CCN(C(=O)c5ccccc5)CC4)c[nH]c23)n1?
half-life [5]: 12 min; CC50 [6]: > 300000 nM; concentration at 0.5 h [1]: 72 ng/mL; concentration at 2 h [2]: 207 ng/mL; EC50 [3]: 20 nM

What does the source list for CC(C)(C)C(=O)OCn1nnc(-c2ccc(F)c3c(C(=O)C(=O)N4CCN(C(=O)c5ccccc5)CC4)c[nH]c23)n1?
Drug metabolism (Liver microsomes): Active; CC50 [6]: 228000 nM; concentration at 0.5 h [1]: 60 ng/mL; concentration at 2 h [2]: 13 ng/mL; permeability (Caco-2): ND(Insoluble); EC50 [3]: 190 nM

What does the source list for CC(=O)OCn1nnc(-c2ccc(F)c3c(C(=O)C(=O)N4CCN(C(=O)c5ccccc5)CC4)c[nH]c23)n1?
Drug metabolism (Liver microsomes): Active; CC50 [6]: 36000 nM; recovery [7]: < 70%; concentration at 0.5 h [1]: 261 ng/mL; concentration at 2 h [2]: 378 ng/mL; EC50 [3]: 60 nM
